MIC data for eight compounds are collected here from ChEMBL document CHEMBL4014308, “Amphiphilic Tobramycin-Lysine Conjugates Sensitize Multidrug Resistant Gram-Negative Bacteria to Rifampicin and Minocycline” (J Med Chem, 2017).

Values after ≈ are worked out from the molar mass of the structure shown.

What all share (assay type): functional
In test [1] the test system is Pseudomonas aeruginosa. The test is described as follows: Antibacterial activity against multidrug/extremely drug-resistant/colistin-susceptible Pseudomonas aeruginosa isolate 101885 after 18 hrs by microtiter dilution assay. The settings on record: isolate 101885, 18 h. Put shortly:
(§1)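 Broth microdilution following CLSI guidelines. An overnight culture was adjusted to 0.5 McFarland in saline, then diluted 1:50 in Mueller-Hinton broth. This inoculum was added in equal volume to 2-fold serial dilutions of agent in MHB and incubated 18 h at 37 °C. MIC was the lowest concentration with no visible growth.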

Test [2] concerns Pseudomonas aeruginosa. The test is described as follows: Antibacterial activity against multidrug/extremely drug-resistant/colistin-susceptible Pseudomonas aeruginosa isolate P262-101856 after 18 hrs by microtiter dilution assay. Particulars: isolate P262-101856, 18 h. Put shortly:
as §1

The test system of test [3] is Pseudomonas aeruginosa. The test is described as follows: Antibacterial activity against multidrug/extremely drug-resistant/colistin-susceptible Pseudomonas aeruginosa isolate P264-104354 after 18 hrs by microtiter dilution assay. The settings on record: isolate P264-104354, 18 h. Put shortly:
as §1

In test [4] the test system is Pseudomonas aeruginosa. Nature of the test: Antibacterial activity against multidrug/extremely drug-resistant/colistin-susceptible Pseudomonas aeruginosa isolate 100036 after 18 hrs by microtiter dilution assay. The settings on record: isolate 100036, 18 h. Put shortly: as §1
Test [5] deals with Pseudomonas aeruginosa. Nature of the test: Antibacterial activity against Pseudomonas aeruginosa PAO1 after 18 hrs by microtiter dilution assay. Put shortly:
as §1

The test system of test [6] is Pseudomonas aeruginosa. The test is described as follows: Antibacterial activity against multidrug/extremely drug-resistant/colistin-resistant Pseudomonas aeruginosa isolate 91433 after 18 hrs by microtiter dilution assay. The settings on record: isolate 91433, 18 h. Put shortly:
as §1

Test [7] deals with Pseudomonas aeruginosa. Nature of the test: Antibacterial activity against multidrug/extremely drug-resistant/colistin-resistant Pseudomonas aeruginosa isolate 101243 after 18 hrs by microtiter dilution assay. The settings on record: isolate 101243, 18 h. Put shortly: as §1
Test [8] has as its system Pseudomonas aeruginosa. The test is described as follows: Antibacterial activity against multidrug/extremely drug-resistant/colistin-susceptible Pseudomonas aeruginosa isolate P259-96918 after 18 hrs by microtiter dilution assay. The settings on record: isolate P259-96918, 18 h. Put shortly:
as §1

A further test concerns Escherichia coli. The test is described as follows: Antibacterial activity against amikacin-resistant Escherichia coli isolate CAN-ICU 63074 after 18 hrs by microtiter dilution assay. The settings on record: isolate CAN-ICU 63074, 18 h. Put shortly:
as §1

Regarding `COc1c(N2C[C@@H]3CCCN[C@@H]3C2)c(F)cc2c(=O)c(C(=O)O)cn(C3CC3)c12` [MOXIFLOXACIN], the MIC – broadly, the lowest concentration found to suppress growth – in the test on Pseudomonas aeruginosa [1] was found to be 64 µg/mL (≈ 159 µM); against Pseudomonas aeruginosa [2], 128 µg/mL (≈ 319 µM); in the test with Pseudomonas aeruginosa [3], 128 µg/mL (≈ 319 µM); against Pseudomonas aeruginosa [4], 128 µg/mL (≈ 319 µM); in the test on Pseudomonas aeruginosa [5] (PAO1, 18 h), 1 µg/mL (≈ 2.49 µM); against Pseudomonas aeruginosa [6], 8 µg/mL (≈ 19.9 µM). The MIC with Pseudomonas aeruginosa [7] came out at 4 µg/mL (≈ 9.96 µM); in the test with Pseudomonas aeruginosa [8], 512 µg/mL (≈ 1280 µM).

Compound `NC[C@H]1O[C@H](O[C@H]2[C@H](O)[C@@H](O[C@H]3O[C@H](CO)[C@@H](O)[C@H](N)[C@H]3O)[C@H](N)C[C@@H]2N)[C@H](O)[C@@H](O)[C@@H]1O` [KANAMYCIN] gave an MIC against Pseudomonas aeruginosa [5] (PAO1, 18 h) of 64 µg/mL (≈ 132 µM).

For the compound `NCC[C@H](O)C(=O)N[C@@H]1C[C@H](N)[C@@H](O[C@H]2O[C@H](CN)[C@@H](O)[C@H](O)[C@H]2O)[C@H](O)[C@H]1O[C@H]1O[C@H](CO)[C@@H](O)[C@H](N)[C@H]1O` [AMIKACIN], the minimal inhibitory concentration (MIC) against Escherichia coli came out at 32 µg/mL (≈ 54.6 µM); in the test on Pseudomonas aeruginosa [5] (PAO1, 18 h) it was 1 µg/mL (≈ 1.71 µM).

`CC[C@H]1OC(=O)[C@H](C)[C@@H](O[C@H]2C[C@@](C)(OC)[C@@H](O)[C@H](C)O2)[C@H](C)[C@@H](O[C@@H]2O[C@H](C)C[C@H](N(C)C)[C@H]2O)[C@](C)(O)C[C@@H](C)C(=O)[C@H](C)[C@@H](O)[C@]1(C)O` [ERYTHROMYCIN]: the minimum inhibitory concentration (MIC) against Pseudomonas aeruginosa [1] is 256 µg/mL (≈ 349 µM); in the test on Pseudomonas aeruginosa [2] it was 1020 µg/mL (≈ 1400 µM); with Pseudomonas aeruginosa [3] it was 256 µg/mL (≈ 349 µM); against Pseudomonas aeruginosa [4] it was 256 µg/mL (≈ 349 µM); with Pseudomonas aeruginosa [5] (PAO1, 18 h), 256 µg/mL (≈ 349 µM); in the test on Pseudomonas aeruginosa [6] it was 512 µg/mL (≈ 698 µM). The minimal inhibitory concentration (MIC) in the test with Pseudomonas aeruginosa [7] was found to be 1020 µg/mL (≈ 1400 µM); against Pseudomonas aeruginosa [8] it was 256 µg/mL (≈ 349 µM).

On to `CO[C@@H]1[C@@H](OC(N)=O)[C@@H](O)[C@H](Oc2ccc3c(O)c(NC(=O)c4ccc(O)c(CC=C(C)C)c4)c(=O)oc3c2C)OC1(C)C` [NOVOBIOCIN], for which, in the test with Pseudomonas aeruginosa [5] (PAO1, 18 h), the minimum inhibitory concentration (MIC) turned out to be 1020 µg/mL (≈ 1670 µM).

For GENTAMICIN, in the test on Pseudomonas aeruginosa [5], the minimum inhibitory concentration (MIC) is 1 µg/mL.

`O=C(O)c1cn(C2CC2)c2cc(N3CCNCC3)c(F)cc2c1=O` [CIPROFLOXACIN]: the MIC in the test with Pseudomonas aeruginosa [1] amounted to 32 µg/mL (≈ 96.6 µM); in the test with Pseudomonas aeruginosa [2], 32 µg/mL (≈ 96.6 µM); in the test on Pseudomonas aeruginosa [3] it was 32 µg/mL (≈ 96.6 µM); in the test with Pseudomonas aeruginosa [4], 64 µg/mL (≈ 193 µM); in the test with Pseudomonas aeruginosa [8] it was 128 µg/mL (≈ 386 µM).

For the compound `O=C(N[C@H](CO)[C@H](O)c1ccc([N+](=O)[O-])cc1)C(Cl)Cl` [CHLORAMPHENICOL], the MIC in the test on Pseudomonas aeruginosa [1] is 512 µg/mL (≈ 1580 µM); in the test with Pseudomonas aeruginosa [2], 1020 µg/mL (≈ 3170 µM); with Pseudomonas aeruginosa [3] it was 1020 µg/mL (≈ 3170 µM); in the test on Pseudomonas aeruginosa [4], more than 512 µg/mL; against Pseudomonas aeruginosa [5] (PAO1, 18 h), 64 µg/mL (≈ 198 µM); against Pseudomonas aeruginosa [6] it was 16 µg/mL (≈ 49.5 µM). In addition, the MIC was 4 µg/mL (≈ 12.4 µM) with Pseudomonas aeruginosa [7] and 512 µg/mL (≈ 1580 µM) against Pseudomonas aeruginosa [8].
